Measurements as given in ChEMBL document CHEMBL1142436, “Design and synthesis of 4-substituted indolo[3,2-e][1,2,3]triazolo[1,5-a]pyrimidine derivatives with antitumor activity” (2008).

Columns and labels:
Type in all cases: functional
PC-3 = assay: Growth inhibition of human PC3 cells after 48 hrs; details: PC-3, 48 h; for TGI: read-out: pTGI (converted)
Summary of the method: (§1)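 NCI ~60-line screen. Cells were grown in RPMI 1640 with 5% FBS and 2 mM L-glutamine and plated at 5000–40000 cells/well. After a 24 h preincubation, five drug concentrations from DMSO stocks were added for 48 h at 37 °C. Cells were TCA-fixed, stained with SRB and read at 515 nm. GI50 was taken from time-zero and control absorbances and reported as pGI50.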

UACC-257 = assay: Growth inhibition of human UACC257 cells after 48 hrs; details: UACC-257, 48 h; for TGI: read-out: pTGI (converted)
Summary of the method: (§2)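 NCI 60-line screen: cells in RPMI 1640 with 5% FBS and 2 mM L-glutamine, plated at 5000–40000 cells/well, grown 24 h (37 °C, 5% CO₂), then exposed to five 10-fold or ½-log dilutions (DMSO stock) for 48 h. Fixed with TCA (final 10% for adherent cells, 16% for suspension cells), then SRB stained with absorbance at 515 nm. GI50 from percentage growth relative to time-zero and control wells.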

SW-620 = assay: Growth inhibition of human SW620 cells after 48 hrs; details: SW-620, 48 h; for TGI: read-out: pTGI (converted); summary of the method: as §2
A498 = assay: Growth inhibition of human A498 cells after 48 hrs; details: A498, 48 h; for CC50: read-out: Log LC50 (the source's name) (converted); for TGI: read-out: pTGI (converted); summary of the method: as §1
SN12C = assay: Growth inhibition of human SN12C cells after 48 hrs; details: for TGI: read-out: pTGI (converted); summary of the method: as §2
RPMI-8226 = assay: Growth inhibition of human RPMI8226 cells after 48 hrs; details: RPMI-8226, 48 h; for TGI: read-out: pTGI (converted); summary of the method: as §1
NCI-H460 = assay: Growth inhibition of human NCI-H460 cells after 48 hrs; details: NCI-H460, 48 h; for TGI: read-out: pTGI (converted); summary of the method: as §1
HL-60 = assay: Growth inhibition of human HL60 cells after 48 hrs; details: HL-60, 48 h; for TGI: read-out: pTGI (converted); summary of the method: as §1
KM12 = assay: Growth inhibition of human KM12 cells after 48 hrs; details: KM12, 48 h; for TGI: read-out: pTGI (converted); summary of the method: as §1
MCF7 = assay: Growth inhibition of human MCF7 cells after 48 hrs; details: MCF7, 48 h; for TGI: read-out: pTGI (converted); summary of the method: as §1
DU-145 = assay: Growth inhibition of human DU145 cells after 48 hrs; details: DU-145, 48 h; for TGI: read-out: pTGI (converted); summary of the method: as §1
RXF 393 = assay: Growth inhibition of human RXF393 cells after 48 hrs; details: RXF 393, 48 h; for TGI: read-out: pTGI (converted); summary of the method: as §1
NCI/ADR-RES = assay: Growth inhibition of human NCI/ADR-RES cells after 48 hrs; details: for TGI: read-out: pTGI (converted); summary of the method: as §1
SK-OV-3 = assay: Growth inhibition of human SKOV3 cells after 48 hrs; details: SK-OV-3, 48 h; for TGI: read-out: pTGI (converted); summary of the method: as §2
EKVX = assay: Growth inhibition of human EKVX cells after 48 hrs; summary of the method: as §1
SF-268 = assay: Growth inhibition of human SF268 cells after 48 hrs; details: SF-268, 48 h; for CC50: read-out: Log LC50 (the source's name) (converted); for TGI: read-out: pTGI (converted); summary of the method: as §1
MDA-MB-231 = assay: Growth inhibition of human MDA-MB-231 cells after 48 hrs; details: MDA-MB-231, 48 h; for TGI: read-out: pTGI (converted); summary of the method: as §1
HCC 2998 = assay: Growth inhibition of human HCC2998 cells after 48 hrs; details: HCC 2998, 48 h; for TGI: read-out: pTGI (converted); summary of the method: as §1
MOLT-4 = assay: Growth inhibition of human MOLT4 cells after 48 hrs; details: MOLT-4, 48 h; for TGI: read-out: pTGI (converted); summary of the method: as §1
U-251 = assay: Growth inhibition of human U251 cells after 48 hrs; details: U-251, 48 h; for TGI: read-out: pTGI (converted); summary of the method: as §2
SR = assay: Growth inhibition of human SR cells after 48 hrs; details: for TGI: read-out: pTGI (converted); summary of the method: as §2
786-0 = assay: Growth inhibition of human 786-0 cells after 48 hrs; details: 786-0, 48 h; for TGI: read-out: pTGI (converted); summary of the method: as §1
CAKI-1 = assay: Growth inhibition of human CAKI1 cells after 48 hrs; details: CAKI-1, 48 h; for TGI: read-out: pTGI (converted); summary of the method: as §1
OVCAR-5 = assay: Growth inhibition of human OVCAR5 cells after 48 hrs; details: OVCAR-5, 48 h; for TGI: read-out: pTGI (converted); summary of the method: as §1
BT-549 = assay: Growth inhibition of human BT549 cells after 48 hrs; details: BT-549, 48 h; summary of the method: as §1

## Cn1c2ccccc2c2c(=O)n(CCCC(=O)NCCc3c[nH]cn3)c3c(-c4ccccc4)nnn3c21
PC-3
  GI50: 8.91 µM
  LC50: 44.7 µM
  TGI: 20 µM
UACC-257
  GI50: 12 µM
  LC50: 38.9 µM
  TGI: 21.4 µM
SW-620
  GI50: 12.9 µM
  LC50 (lethal concentration, 50% cell kill): > 50.1 µM
  TGI: 30.2 µM
A498
  GI50: 7.59 µM
  CC50: 30.9 µM
  TGI: 15.1 µM
SN12C
  GI50: 8.71 µM
  LC50: 39.8 µM
  TGI: 18.6 µM
RPMI-8226
  GI50: 10.5 µM
  LC50: > 50.1 µM
  TGI: 28.8 µM
NCI-H460
  GI50: 11 µM
  LC50: > 50.1 µM
  TGI: 24.5 µM
HL-60
  GI50: 11.7 µM
  LC50: > 50.1 µM
  TGI: 28.2 µM
KM12
  GI50: 8.13 µM
  LC50: 35.5 µM
  TGI: 17 µM
MCF7
  GI50: 12.9 µM
  LC50: > 50.1 µM
  TGI: 30.2 µM
DU-145
  GI50: 6.92 µM
  LC50: 27.5 µM
  TGI: 13.8 µM
RXF 393
  GI50: 7.41 µM
  LC50: 44.7 µM
  TGI: 18.2 µM
NCI/ADR-RES
  GI50: > 50.1 µM
  LC50 (concentration killing 50% of cells): > 50.1 µM
  TGI: > 50.1 µM
SK-OV-3
  GI50: 10.2 µM
  LC50: 33.9 µM
  TGI: 18.6 µM
EKVX
  GI50: 10 µM
  LC50: > 50.1 µM
EKVX; read-out: pTGI (converted)
  TGI: 24 µM
SF-268
  GI50: 11.7 µM
  CC50: > 50.1 µM
  TGI: 31.6 µM
MDA-MB-231
  GI50: 9.33 µM
  LC50 (concentration killing 50% of cells): 37.2 µM
  TGI: 18.6 µM
HCC 2998
  GI50: 9.55 µM
  LC50: 40.7 µM
  TGI: 20 µM
MOLT-4
  GI50: 3.98 µM
  LC50: > 50.1 µM
  TGI: 21.4 µM
U-251
  GI50: 9.55 µM
  LC50: 36.3 µM
  TGI: 18.6 µM
SR
  GI50: 4.07 µM
  LC50: > 50.1 µM
  TGI: > 50.1 µM
786-0
  GI50: 2.19 µM
  LC50: 26.9 µM
  TGI: 8.13 µM
CAKI-1
  GI50: 12 µM
  LC50 (concentration killing 50% of cells): > 50.1 µM
  TGI: 33.1 µM
OVCAR-5
  GI50: 11 µM
  LC50 (concentration killing 50% of cells): 38 µM
  TGI: 20.4 µM

## Cn1c2ccccc2c2c(=O)n(CCCC(=O)NCC(=O)N(C(=O)NC3CCCCC3)C3CCCCC3)c3c(-c4ccccc4)nnn3c21
PC-3
  GI50: 22.9 µM
  LC50: > 100 µM
  TGI: > 100 µM
UACC-257
  GI50: 66.1 µM
  LC50: > 100 µM
  TGI: > 100 µM
SW-620
  GI50: 3.8 µM
  LC50 (lethal concentration, 50% cell kill): > 100 µM
  TGI: > 100 µM
A498
  GI50: 30.9 µM
  CC50: > 100 µM
  TGI: > 100 µM
SN12C
  GI50: 19.5 µM
  LC50: > 100 µM
  TGI: 50.1 µM
RPMI-8226
  GI50: 4.27 µM
  LC50: 97.7 µM
  TGI: 21.4 µM
NCI-H460
  GI50: 32.4 µM
  LC50: > 100 µM
  TGI: > 100 µM
BT-549
  GI50: 26.9 µM
HL-60
  GI50: 2.88 µM
  LC50: > 100 µM
  TGI: 8.32 µM
KM12
  GI50: 31.6 µM
  LC50: > 100 µM
  TGI: > 100 µM
MCF7
  GI50: 3.63 µM
  LC50: > 100 µM
  TGI: > 100 µM
DU-145
  GI50: 18.6 µM
  LC50: > 100 µM
  TGI: > 100 µM
RXF 393
  GI50: 11 µM
  LC50: > 100 µM
  TGI: 37.2 µM
NCI/ADR-RES
  GI50: 15.5 µM
  LC50 (concentration killing 50% of cells): 72.4 µM
  TGI: 33.9 µM
SK-OV-3
  LC50: 33.9 µM
  TGI: 18.6 µM
SF-268
  GI50: 15.1 µM
  CC50: > 100 µM
  TGI: > 100 µM
MDA-MB-231
  GI50: 12.3 µM
  LC50 (concentration killing 50% of cells): > 100 µM
  TGI: 38 µM
HCC 2998
  GI50: 10.2 µM
  LC50: 70.8 µM
  TGI: 26.9 µM
MOLT-4
  GI50: 14.5 µM
  LC50: > 100 µM
  TGI: > 100 µM
U-251
  GI50: 12.3 µM
  LC50: > 100 µM
  TGI: 38 µM
SR
  GI50: 3.02 µM
  LC50: 8.51 µM
  TGI: 5.13 µM
786-0
  GI50: 18.6 µM
  LC50: > 100 µM
  TGI: 44.7 µM
CAKI-1
  GI50: 32.4 µM
  LC50 (concentration killing 50% of cells): > 100 µM
  TGI: 37.2 µM
OVCAR-5
  GI50: 15.5 µM
  LC50 (concentration killing 50% of cells): 69.2 µM
  TGI: 32.4 µM
